Assay outcomes: PubChem, The Scripps Research Institute Molecular Screening Center
This is a sample that favours compounds with a hit; in the whole collection about 1.8% have one here.
M4 PAM = positive allosteric modulators of human muscarinic M4 receptor; P08173; activation, % at 3 µM; CHO-K1 hM4/Gqi5, Fluo-8 calcium fluorescence, ACh EC20; 0% = ACh EC20, 100% = maximal ACh; hit rate 0.4% among 360,000;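 active = activation above its plate's cutoff, the mean activation of sample wells plus 3 SD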
Target sequence (P08173 whole entry, looked up): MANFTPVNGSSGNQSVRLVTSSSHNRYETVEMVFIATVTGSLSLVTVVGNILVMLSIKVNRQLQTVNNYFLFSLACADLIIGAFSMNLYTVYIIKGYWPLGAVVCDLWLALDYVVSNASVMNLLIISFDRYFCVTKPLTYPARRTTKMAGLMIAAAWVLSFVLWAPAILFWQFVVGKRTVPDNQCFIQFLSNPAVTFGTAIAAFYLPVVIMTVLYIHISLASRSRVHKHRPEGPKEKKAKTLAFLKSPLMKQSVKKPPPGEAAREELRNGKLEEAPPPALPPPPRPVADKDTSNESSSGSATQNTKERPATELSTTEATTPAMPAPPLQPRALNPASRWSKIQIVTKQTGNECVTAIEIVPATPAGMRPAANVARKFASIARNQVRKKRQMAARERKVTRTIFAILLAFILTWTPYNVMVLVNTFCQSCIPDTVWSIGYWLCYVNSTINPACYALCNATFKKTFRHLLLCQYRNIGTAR
CHRM4 antagonist = blocks acetylcholine activation of human M4 receptor. P08173. CHO-hM4 cells, ACh EC80, Fluo-8 calcium fluorescence. inhibition, % at 3 µM. hit rate 0.73% among 360,000. AID 624125;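 active = inhibition above its plate's cutoff, the mean inhibition of sample wells plus 3 SD, cut at about 27% in these data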;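 also: 0% = acetylcholine EC80 with DMSO and 100% = DMSO without agonist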
M5 PAM = potentiates acetylcholine response at human M5 receptor | P08912 | CHO-K1 hM5, Fluo-8 calcium, ACh EC20 PAM; 0% = ACh EC20, 100% = ACh EC100 | activation, % at 3 µM | hit rate 0.3% among 360,000 | AID 624038;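 active = activation above the run cutoff, the mean activation of all test compounds plus 3 SD, cut at about 18% in these data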
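Replicates: One well per compound, no replicates | System: Human M5 receptor in CHO-K1 cells | Benchmarks: Low control EC20 acetylcholine (0%), high control EC100 acetylcholine (100%) | Probe or stimulus: Acetylcholine, EC20 level | Times: Fluo-8 loading 80 min at 37 °C plus 30 min room temperature | Signal: Intracellular calcium via Fluo-8 fluorescence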
M5 antag = antagonists of human muscarinic M5 receptor (CHRM5); CHO-hM5 cells, Fluo-8 calcium fluorescence, ACh EC80; inhibition, % at 3 µM; hit rate 0.59% among 360,000; AID 624040;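 active = inhibition above a per-plate cutoff, the mean of that plate's test compounds plus 3 SD, cut at about 27% in these data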;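 also: 0% = acetylcholine EC80 with DMSO and 100% = DMSO without agonist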
CHRM5 agonist = agonists of human muscarinic M5 receptor (CHRM5); AID 624037; hit rate 0.19% among 360,000; CHO-K1 hM5 cells, Fluo-8 calcium fluorescence; 0% DMSO wells, 100% maximal acetylcholine response; activation, % at 3 µM;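 active = activation above the run's mean over test compounds plus 3 SD, cut at about 23% in these data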;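 also: signal is peak over basal fluorescence ratio across the kinetic read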
M4 ag = CHRM4 agonism in calcium assay. P08173. CHO-K1 hM4/Gqi5, Fluo-8 calcium fluorescence; vehicle 0%, full acetylcholine response 100%. activation, % at 3 µM. hit rate 0.14% among 360,000. AID 624127;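 active = activation above the run mean over all test wells plus 3 SD, cut at about 32% in these data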;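 also: peak over basal fluorescence ratio per well then scaled between controls; 0% = DMSO wells and 100% = acetylcholine at EC100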
Numbers without * were called inactive.

How did CC(=O)c1cccc2c(O)c(C3=Nc4ccccc4C3=O)[nH]c12 do in these assays?
M4 PAM: 25.4*; CHRM4 antagonist: 11.0; M5 PAM: 8.8; M5 antag: -8.0; CHRM5 agonist: -2.2; M4 ag: 1.8

How did C[n+]1ccccc1/C=C/c1cc(Br)ccc1O do in these assays?
M4 PAM: -13.3; CHRM4 antagonist: 11.8; M5 PAM: -16.1; M5 antag: 33.6*; CHRM5 agonist: -2.0; M4 ag: 1.1

What do the screens show for `COc1ccccc1N/C(N)=N/c1nc(C)cc(C)n1`?
M4 PAM: 2.1; CHRM4 antagonist: -12.3; M5 PAM: -5.5; M5 antag: 12.0; CHRM5 agonist: -4.3; M4 ag: 2.6

How did O=C1NC(=O)C(c2ccccc2)(c2ccccn2)N1 (centres undefined) do in these assays?
M4 PAM: 3.8; CHRM4 antagonist: -2.6; M5 PAM: -1.2; M5 antag: 11.3; CHRM5 agonist: 2.4; M4 ag: 0.7

What do the screens show for `COc1ccccc1NC(=O)CN(c1ccccc1)S(=O)(=O)c1ccccc1`?
M4 PAM: -7.0; CHRM4 antagonist: -18.0; M5 PAM: 15.8; M5 antag: 7.8; CHRM5 agonist: -2.5; M4 ag: 2.5

What do the screens show for `COc1ccccc1NC(=O)Cn1nnc(-c2ccccc2NS(=O)(=O)c2ccccc2)n1`?
M4 PAM: -30.3; CHRM4 antagonist: 7.4; M5 PAM: -17.3; M5 antag: 34.0*; CHRM5 agonist: 0.4; M4 ag: 15.3

Results for COC(=O)[C@H](Cc1ccccc1)NC(=O)NCCc1ccc(S(N)(=O)=O)cc1 ?
M4 PAM: -2.8; CHRM4 antagonist: -1.0; M5 PAM: 0.3; M5 antag: 1.5; CHRM5 agonist: 0.5; M4 ag: -0.1

Results for CN(CCN(C)C(C)(C)C)C(=O)C(c1ccccc1)c1ccccc1 ?
M4 PAM: -55.4; CHRM4 antagonist: 90.7*; M5 PAM: -35.2; M5 antag: 31.3*; CHRM5 agonist: -20.2; M4 ag: 1.4

What do the screens show for `Cc1cccc(CN2CCN(C3CN(Cc4ccc([N+](=O)[O-])cc4)S(=O)(=O)C3)CC2)c1` (centres undefined)?
M4 PAM: -8.9; CHRM4 antagonist: -1.4; M5 PAM: -6.2; M5 antag: -2.2; CHRM5 agonist: 1.1; M4 ag: 13.2

What do the screens show for `CCCCCN1CC(=O)N2[C@@H](Cc3c([nH]c4ccccc34)C2(C)C)C1=O`?
M4 PAM: 4.4; CHRM4 antagonist: -4.8; M5 PAM: 10.2; M5 antag: -14.8; CHRM5 agonist: -0.3; M4 ag: 7.4

How did COc1ccc(C(c2nnnn2-c2ccc(OC)cc2)N2CCN(C/C=C/c3ccccc3)CC2)cc1 (centres undefined) do in these assays?
M4 PAM: -14.4; CHRM4 antagonist: 7.5; M5 PAM: -22.5; M5 antag: 50.8*; CHRM5 agonist: -7.5; M4 ag: 3.6

What do the screens show for `COc1ccc(-c2csc(C(C)(O)c3cccc(F)c3)n2)cc1` (centres undefined)?
M4 PAM: -11.1; CHRM4 antagonist: 37.1*; M5 PAM: -11.3; M5 antag: 8.3; CHRM5 agonist: -1.1; M4 ag: 4.0

Results for CC1(C)CC(=O)c2c(O)cc(OCC(=O)Nc3ccc(S(N)(=O)=O)cc3)cc2O1 ?
M4 PAM: 2.2; CHRM4 antagonist: -5.5; M5 PAM: -2.9; M5 antag: 6.0; CHRM5 agonist: 1.5; M4 ag: 2.8

Results for CC1CN=C(NC2CCCCC2C)S1 (centres undefined) ?
M4 PAM: -9.1; CHRM4 antagonist: 27.2*; M5 PAM: 3.1; M5 antag: 0.6; CHRM5 agonist: -4.8; M4 ag: 0.4

How did COc1cccc(CNCCc2c[nH]c3ccccc23)c1OCc1ccccc1 do in these assays?
M4 PAM: -19.7; CHRM4 antagonist: 20.9; M5 PAM: -18.9; M5 antag: 28.6*; CHRM5 agonist: 7.8; M4 ag: 37.8*

Results for Cc1nc2ccc(NS(=O)(=O)c3ccc(F)c(F)c3)cc2s1 ?
M4 PAM: -2.0; CHRM4 antagonist: 9.4; M5 PAM: -9.5; M5 antag: 19.0; CHRM5 agonist: 5.4; M4 ag: 12.2

How did CC(C)c1ccc(NC2CCCN(C(=O)CN3CCCCC3=O)C2)cc1 (centres undefined) do in these assays?
M4 PAM: 6.2; CHRM4 antagonist: -25.9; M5 PAM: -5.5; M5 antag: -1.4; CHRM5 agonist: -1.4; M4 ag: 1.9

Results for O=C(c1ccc2c(c1)OCO2)C1CCCN(Cc2ccccc2OC(F)F)C1 (centres undefined) ?
M4 PAM: -14.6; CHRM4 antagonist: 40.4*; M5 PAM: -13.7; M5 antag: 26.7; CHRM5 agonist: -8.4; M4 ag: 1.7

Results for Cc1cccc(OCc2nnc(SCC(=O)N(C(C)C)C(C)C)n2Cc2ccco2)c1C ?
M4 PAM: 13.5; CHRM4 antagonist: -3.3; M5 PAM: 15.3; M5 antag: 6.6; CHRM5 agonist: -1.3; M4 ag: 0.0

Results for O=C(Cn1c(=O)c2cccn2c2cccnc21)N1CCN(c2ccccc2F)CC1 ?
M4 PAM: 1.4; CHRM4 antagonist: -9.5; M5 PAM: 24.9*; M5 antag: 26.4; CHRM5 agonist: 1.1; M4 ag: 7.9

What do the screens show for `CCOc1ccccc1NS(=O)(=O)c1c(C)[nH]c(C)c1C(=O)N1CCCCC1`?
M4 PAM: -3.3; CHRM4 antagonist: -5.8; M5 PAM: 0.2; M5 antag: 2.0; CHRM5 agonist: -4.3; M4 ag: 0.1

What do the screens show for `COC(=O)c1cc(C)sc1NC(=O)CN1CCN(C(=O)C2CCCO2)CC1` (centres undefined)?
M4 PAM: 2.8; CHRM4 antagonist: 0.1; M5 PAM: 7.9; M5 antag: -15.4; CHRM5 agonist: -0.7; M4 ag: 2.4

What do the screens show for `COC(=O)C(NC(=O)c1ccccc1Cl)(Nc1ncc(S(=O)(=O)c2ccc([N+](=O)[O-])cc2)s1)C(F)(F)F` (centres undefined)?
M4 PAM: -8.1; CHRM4 antagonist: -5.8; M5 PAM: -9.7; M5 antag: 6.9; CHRM5 agonist: 32.8*; M4 ag: 13.4

What do the screens show for `O=C(c1cc2sccc2n1Cc1ccccc1)N1CCN(c2nc3ccccc3s2)CC1`?
M4 PAM: -9.6; CHRM4 antagonist: 26.8*; M5 PAM: -10.1; M5 antag: 15.3; CHRM5 agonist: -1.2; M4 ag: 3.5

How did Nc1[nH]c2cc([N+](=O)[O-])ccc2c1-c1ccccn1 do in these assays?
M4 PAM: -20.2; CHRM4 antagonist: 20.8; M5 PAM: -16.7; M5 antag: 31.7*; CHRM5 agonist: 26.0*; M4 ag: 54.3*

What do the screens show for `Cc1ccc(-c2csc(N3CCC(NS(=O)(=O)c4ccc5c(c4)OCCO5)CC3)n2)cc1`?
M4 PAM: -10.2; CHRM4 antagonist: 21.3; M5 PAM: -21.1; M5 antag: 28.1*; CHRM5 agonist: 3.8; M4 ag: 9.9
